Results on six molecules are retold here after publication PMC10839871 (Heliyon, 2024).

The conditions of assay [1]: ref 27 (Djouahri et al., 2015); cited from earlier work.
For a further assay, the system named is Pseudomonas aeruginosa. Nature of the assay: MIC / bacterial growth, broth microdilution. The format is cell-based. The conditions noted are these: standard antibiotic. In a few lines: (§1)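 Ampicillin (10 to 0.078125 mg/mL) as reference in Mueller–Hinton broth microdilution. Wells inoculated with fresh overnight suspension adjusted to OD600 0.6; uninoculated and drug-free growth controls included. Incubated 18 h at 37 °C, aerobic, shaking at 150 rpm. Growth checked visually and spectrophotometrically. MIC taken as lowest concentration preventing visible growth. Triplicate.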
A general note: Dilution methods test growth across graded concentrations, often in twofold steps.

In another assay the test system is Staphylococcus aureus. Nature of the assay: MIC / bacterial growth, broth microdilution. Type of assay: cell-based. The conditions noted are these: standard antibiotic. In a few lines:
as §1

A further assay has as its system Enterococcus faecalis. Nature of the assay: MIC / bacterial growth, broth microdilution. Type of assay: cell-based. The settings on record: standard antibiotic. The essentials:
as §1

Assay [2] can be described thus: DPPH free radical scavenging assay.
The nature of assay [3]: Ferric reducing antioxidant power.
The target in assay [4] is Porcine pancreatic elastase (Sus scrofa, UniProt P00772). Nature of the assay: Anti-elastase activity. The format is biochemical. In a few lines: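 Porcine pancreatic elastase stock at 3.33 mg/mL in sterile water. Test sample (3–0.046 mg/mL), Tris–HCl buffer (pH 8) and enzyme pre-incubated 15 min. N-succinyl-Ala-Ala-Ala-p-nitroanilide substrate (1.6 mM solution) added, then 20 min at 37 °C. A400 read immediately. Inhibition % from blank-corrected sample versus buffer+enzyme absorbance. EGCG positive control. Run in triplicate, mean ± SD.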

Molecules are shown by their SMILES. Where two headings read alike, the source gives them in different places.

Porcine pancreatic elastase, sequence (P00772 27-266): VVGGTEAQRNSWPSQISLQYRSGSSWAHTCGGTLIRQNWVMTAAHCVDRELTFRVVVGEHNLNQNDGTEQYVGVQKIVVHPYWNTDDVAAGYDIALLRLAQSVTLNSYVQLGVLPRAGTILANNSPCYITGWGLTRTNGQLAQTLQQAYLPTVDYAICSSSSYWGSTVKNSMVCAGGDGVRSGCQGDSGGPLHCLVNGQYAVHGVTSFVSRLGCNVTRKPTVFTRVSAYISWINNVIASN

As to `Cc1cc(C(C)(C)C)c(O)c(C(C)(C)C)c1` [BHT], in assay [1], the “DPPH IC50” value was 33.89 ± 0.16 µg/mL.

Consider `CC1(C)S[C@@H]2[C@H](NC(=O)[C@H](N)c3ccccc3)C(=O)N2[C@H]1C(=O)O` [ampicillin], for which the “Concentration that completely inhibited the bacterial growth” value in the assay on Pseudomonas aeruginosa, in the assay on Staphylococcus aureus and in the assay with Enterococcus faecalis was 0.3125 mg/mL throughout. For `COc1ccc(O)c(C(C)(C)C)c1` [BHA], in assay [1], the “DPPH IC50” value is 24.73 ± 0.11 µg/mL.

Consider `O=c1c(O)c(-c2ccc(O)c(O)c2)oc2cc(O)cc(O)c12` [Quercetin], for which, in assay [2], the “DPPH IC50” value is 5.36 ± 0.25 µg/mL. Further, in assay [3], the FRAP is on record as 16.60 ± 0.64 mM of FeSO4/g Extract. With `O=C1O[C@H]([C@@H](O)CO)C(O)=C1O` [Ascorbic acid], the “ABTS IC50” value in “ABTS assay” was found to be 21.7 ± 0.29 µg/mL. As for `O=C(O[C@@H]1Cc2c(O)cc(O)cc2O[C@@H]1c1cc(O)c(O)c(O)c1)c1cc(O)c(O)c(O)c1` [EGCG, epigallocatechin gallate], the “Elastase IC50” value in assay [4] worked out at 92.00 ± 3.1 µg/mL.
